ChEMBL document CHEMBL3232844, “Synthesis and structure activity relationships of schweinfurthin indoles” (2014)

How the values were obtained:
Format in all cases: functional
[1] = system: MDA-MB-231; test: Cytotoxicity against human MDA-MB-231 cells
In short: (§1)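 Tested in a 60-cell-line human tumor panel screen; the read-out is growth inhibition, reported as GI50 for each cell line.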

[2] = Cytotoxicity against human OVCAR5 cells; in short: as §1
[3] = system: A498; test: Cytotoxicity against human A498 cells; in short: as §1
[4] = system: KM12; test: Cytotoxicity against human KM12 cells; in short: as §1
[5] = system: DU-145; test: Cytotoxicity against human DU145 cells; in short: as §1
[6] = system: SNB-19; test: Cytotoxicity against human SNB19 cells; in short: as §1
[7] = system: NCI-H23; test: Cytotoxicity against human NCI-H23 cells; in short: as §1
[8] = Cytotoxicity against human UACC257 cells
In short: (§2)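 Cell line run as part of the 60-cell-line screening panel; growth inhibition was reported as a GI50 for each line.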

[9] = system: SK-MEL-2; test: Cytotoxicity against human SK-MEL-2 cells; in short: as §1
[10] = system: ACHN; test: Cytotoxicity against human ACHN cells; in short: as §1
[11] = Cytotoxicity against human OVCAR8 cells; in short: as §1
[12] = system: LOX IMVI; test: Cytotoxicity against human LOXIMVI cells; in short: as §1
[13] = Cytotoxicity against human OVCAR4 cells; in short: as §1
[14] = system: NCI-H460; test: Cytotoxicity against human NCI-H460 cells; in short: as §1
[15] = system: SF-295; test: Cytotoxicity against human SF295 cells; in short: as §1
[16] = system: NCI-H322M; test: Cytotoxicity against human NCI-H322M cells; in short: as §1
[17] = Cytotoxicity against human UACC62 cells; in short: as §2
[18] = system: HT-29; test: Cytotoxicity against human HT-29 cells; in short: as §1
[19] = system: MDA-MB-468; test: Cytotoxicity against human MDA-MB-468 cells; in short: as §1
[20] = system: RXF 393; test: Cytotoxicity against human RXF393 cells; in short: as §1
[21] = system: U-251; test: Cytotoxicity against human U251 cells; in short: as §2
[22] = Cytotoxicity against human HCT15 cells; in short: as §1
[23] = system: COLO 205; test: Cytotoxicity against human COLO205 cells; in short: as §1
[24] = system: TK-10; test: Cytotoxicity against human TK10 cells; in short: as §2
[25] = system: MCF7; test: Cytotoxicity against human MCF7 cells; in short: as §1
[26] = system: CCRF-CEM; test: Cytotoxicity against human CCRF-CEM cells
[27] = system: T47D; test: Cytotoxicity against human T47D cells; in short: as §2
[28] = system: MOLT-4; test: Cytotoxicity against human MOLT4 cells; in short: as §1
[29] = Cytotoxicity against human OVCAR3 cells; in short: as §1
[30] = Cytotoxicity against human NCI-ADR-RES cells; in short: as §1
[31] = system: K562; test: Cytotoxicity against human K562 cells; in short: as §1
[32] = system: SK-MEL-5; test: Cytotoxicity against human SK-MEL-5 cells; in short: as §1
[33] = system: HCC 2998; test: Cytotoxicity against human HCC2998 cells; in short: as §1
[34] = system: M14; test: Cytotoxicity against human M14 cells; in short: as §1
[35] = Cytotoxicity against human UO31 cells; in short: as §2
[36] = system: SF-539; test: Cytotoxicity against human SF539 cells; in short: as §1
[37] = system: SK-OV-3; test: Cytotoxicity against human SKOV3 cells; in short: as §1
[38] = system: SNB-75; test: Cytotoxicity against human SNB75 cells; in short: as §2
[39] = system: A549; test: Cytotoxicity against human A549 cells; in short: as §1
[40] = system: HOP-62; test: Cytotoxicity against human HOP62 cells; in short: as §1
[41] = system: NCI-H226; test: Cytotoxicity against human NCI-H226 cells; in short: as §1
[42] = system: BT-549; test: Cytotoxicity against human BT549 cells; in short: as §1
[43] = Cytotoxicity against human EKVX cells; in short: as §1
[44] = system: CAKI-1; test: Cytotoxicity against human Caki1 cells; in short: as §1
[45] = read-out: pLC50 (the source's name) (converted)

COc1cc(/C=C/c2cc(O)c3c(CC=C(C)C)c[nH]c3c2)cc2c1O[C@]1(C)CC[C@@H](O)C(C)(C)[C@H]1C2
GI50 [1]: 0.724 µM | LC50 [1]: 50.1 µM | TGI ([1]; read-out: pTGI (converted)): 50.1 µM | GI50 ([2]; OVCAR-5): 15.1 µM | CC50 ([2]; OVCAR-5, read-out: pLC50 (the source's name) (converted)): 50.1 µM | TGI ([2]; OVCAR-5, read-out: pTGI (converted)): 50.1 µM | GI50 [3]: 0.129 µM | CC50 [3, 45]: 50.1 µM | TGI ([3]; read-out: pTGI (converted)): 0.724 µM | GI50 [4]: 0.275 µM | TGI ([4]; read-out: pTGI (converted)): 1.12 µM | GI50 [5]: 3.55 µM | LC50 (50% lethal concentration) [5]: 50.1 µM | TGI ([5]; read-out: pTGI (converted)): 50.1 µM | GI50 [6]: 0.708 µM | CC50 [6, 45]: 50.1 µM | TGI ([6]; read-out: pTGI (converted)): 50.1 µM | GI50 [7]: 0.427 µM | CC50 [7, 45]: 50.1 µM | TGI ([7]; read-out: pTGI (converted)): 22.4 µM | GI50 ([8]; UACC-257): 1.23 µM | CC50 ([8]; UACC-257, read-out: pLC50 (the source's name) (converted)): 50.1 µM | TGI ([8]; UACC-257, read-out: pTGI (converted)): 50.1 µM | GI50 [9]: 0.269 µM | CC50 [9, 45]: 50.1 µM | TGI ([9]; read-out: pTGI (converted)): 50.1 µM | GI50 [10]: 1.48 µM | LC50 (concentration killing 50% of cells) [10]: 50.1 µM | TGI ([10]; read-out: pTGI (converted)): 50.1 µM | GI50 ([11]; OVCAR-8): 12.9 µM | CC50 ([11]; OVCAR-8, read-out: pLC50 (the source's name) (converted)): 50.1 µM | TGI ([11]; OVCAR-8, read-out: pTGI (converted)): 50.1 µM | GI50 [12]: 0.2 µM | CC50 [12, 45]: 50.1 µM | TGI ([12]; read-out: pTGI (converted)): 1.17 µM | GI50 ([13]; OVCAR-4): 5.25 µM | CC50 ([13]; OVCAR-4, read-out: pLC50 (the source's name) (converted)): 50.1 µM | TGI ([13]; OVCAR-4, read-out: pTGI (converted)): 50.1 µM | GI50 [14]: 0.417 µM | CC50 [14, 45]: 50.1 µM | TGI ([14]; read-out: pTGI (converted)): 50.1 µM | GI50 ([15]; read-out: GI50): < 0.021 µM | GI50 ([15]; read-out: pGI50 (converted)): 0.0316 µM | CC50 [15, 45]: 0.513 µM | TGI ([15]; read-out: pTGI (converted)): 0.135 µM | GI50 [16]: 10.5 µM | CC50 [16, 45]: 50.1 µM | TGI ([16]; read-out: pTGI (converted)): 50.1 µM | GI50 ([17]; UACC-62): 0.138 µM | CC50 ([17]; UACC-62, read-out: pLC50 (the source's name) (converted)): 3.63 µM | TGI ([17]; UACC-62, read-out: pTGI (converted)): 0.407 µM | GI50 [18]: 0.132 µM | CC50 [18, 45]: 50.1 µM | TGI ([18]; read-out: pTGI (converted)): 2 µM | GI50 [19]: 0.513 µM | LC50 [19]: 46.8 µM | TGI ([19]; read-out: pTGI (converted)): 9.33 µM | GI50 [20]: 0.0447 µM | LC50 [20]: 12.9 µM | TGI ([20]; read-out: pTGI (converted)): 0.457 µM | GI50 [21]: 0.151 µM | CC50 [21, 45]: 50.1 µM | TGI ([21]; read-out: pTGI (converted)): 50.1 µM | GI50 ([22]; HCT-15): 0.17 µM | CC50 ([22]; HCT-15, read-out: pLC50 (the source's name) (converted)): 50.1 µM | TGI ([22]; HCT-15, read-out: pTGI (converted)): 1.55 µM | GI50 [23]: 0.302 µM | CC50 [23, 45]: 6.46 µM | TGI ([23]; read-out: pTGI (converted)): 1.35 µM | GI50 [24]: 7.76 µM | LC50 [24]: 50.1 µM | TGI ([24]; read-out: pTGI (converted)): 50.1 µM | GI50 [25]: 0.355 µM | LC50 [25]: 50.1 µM | TGI ([25]; read-out: pTGI (converted)): 3.63 µM | GI50 [26]: 0.148 µM | CC50 [26, 45]: 50.1 µM | TGI ([26]; read-out: pTGI (converted)): 50.1 µM | GI50 [27]: 5.25 µM | CC50 [27, 45]: 50.1 µM | TGI ([27]; read-out: pTGI (converted)): 31.6 µM | GI50 [28]: 0.17 µM | CC50 [28, 45]: 50.1 µM | TGI ([28]; read-out: pTGI (converted)): 50.1 µM | GI50 ([29]; OVCAR-3): 13.5 µM | CC50 ([29]; OVCAR-3, read-out: pLC50 (the source's name) (converted)): 50.1 µM | TGI ([29]; OVCAR-3, read-out: pTGI (converted)): 50.1 µM | GI50 [30]: 8.51 µM | CC50 [30, 45]: 50.1 µM | TGI ([30]; read-out: pTGI (converted)): 50.1 µM | GI50 [31]: 0.224 µM | CC50 [31, 45]: 50.1 µM | TGI ([31]; read-out: pTGI (converted)): 7.76 µM | GI50 [32]: 0.158 µM | CC50 [32, 45]: 1.82 µM | TGI ([32]; read-out: pTGI (converted)): 0.575 µM | GI50 [33]: 3.02 µM | CC50 [33, 45]: 50.1 µM | TGI ([33]; read-out: pTGI (converted)): 50.1 µM | GI50 [34]: 0.251 µM | TGI ([34]; read-out: pTGI (converted)): 1.02 µM | GI50 ([35]; UO-31): 0.269 µM | LC50 ([35]; UO-31): 50.1 µM | TGI ([35]; UO-31, read-out: pTGI (converted)): 1.48 µM | GI50 [36]: 0.0407 µM | CC50 [36, 45]: 2.95 µM | TGI ([36]; read-out: pTGI (converted)): 0.257 µM | GI50 [37]: 3.55 µM | LC50 [37]: 50.1 µM | TGI ([37]; read-out: pTGI (converted)): 32.4 µM | GI50 [38]: 0.055 µM | CC50 [38, 45]: 50.1 µM | TGI ([38]; read-out: pTGI (converted)): 50.1 µM | GI50 [39]: 1.7 µM | CC50 [39, 45]: 50.1 µM | TGI ([39]; read-out: pTGI (converted)): 50.1 µM | GI50 [40]: 0.234 µM | CC50 [40, 45]: 50.1 µM | GI50 [41]: 4.37 µM | CC50 [41, 45]: 50.1 µM | TGI ([41]; read-out: pTGI (converted)): 50.1 µM | GI50 [42]: 0.107 µM | CC50 [42, 45]: 50.1 µM | TGI ([42]; read-out: pTGI (converted)): 13.2 µM | GI50 [43]: 1.07 µM | CC50 [43, 45]: 50.1 µM | TGI ([43]; read-out: pTGI (converted)): 50.1 µM | GI50 [44]: 0.263 µM | LC50 [44]: 50.1 µM | TGI ([44]; read-out: pTGI (converted)): 50.1 µM
